# Columns and labels:
# Settings in all cases: stereoisomer not certain
# [1] = tested on: OR2C1
# In short: (§1)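 Transient luciferase assays in mammalian cell lines were common, though methods varied by source. The values come from published papers and their supplementary material, with extra details from the original authors when needed. Responsive refers to a measured signal the original authors judged statistically different from baseline, and non-responsive (inactive) to the remainder.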
# Target sequence in this assay (as listed by the source): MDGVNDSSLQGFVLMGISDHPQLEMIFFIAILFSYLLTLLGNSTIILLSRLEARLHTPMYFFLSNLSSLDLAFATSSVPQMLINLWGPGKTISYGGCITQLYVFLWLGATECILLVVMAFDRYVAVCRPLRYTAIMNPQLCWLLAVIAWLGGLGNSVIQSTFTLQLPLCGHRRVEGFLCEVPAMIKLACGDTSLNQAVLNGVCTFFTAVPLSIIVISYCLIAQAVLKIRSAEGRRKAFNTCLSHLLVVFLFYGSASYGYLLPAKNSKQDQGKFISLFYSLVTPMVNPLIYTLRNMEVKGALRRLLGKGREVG
# [2] = tested on: OR2C3
# In short: as §1
# Target sequence in this assay (as listed by the source): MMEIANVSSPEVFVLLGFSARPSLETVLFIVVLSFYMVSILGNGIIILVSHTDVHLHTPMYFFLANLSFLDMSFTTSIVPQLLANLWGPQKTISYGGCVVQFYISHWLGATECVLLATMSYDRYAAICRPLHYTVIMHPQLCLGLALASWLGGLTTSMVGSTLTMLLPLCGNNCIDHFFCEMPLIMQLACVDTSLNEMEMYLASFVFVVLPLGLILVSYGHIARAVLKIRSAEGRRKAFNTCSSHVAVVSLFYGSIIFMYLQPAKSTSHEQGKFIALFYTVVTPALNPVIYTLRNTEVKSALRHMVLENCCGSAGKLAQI
# [3] = tested on: OR2C3; remark: listed apart in the source
# In short: as §1
# Target sequence in this assay (as listed by the source): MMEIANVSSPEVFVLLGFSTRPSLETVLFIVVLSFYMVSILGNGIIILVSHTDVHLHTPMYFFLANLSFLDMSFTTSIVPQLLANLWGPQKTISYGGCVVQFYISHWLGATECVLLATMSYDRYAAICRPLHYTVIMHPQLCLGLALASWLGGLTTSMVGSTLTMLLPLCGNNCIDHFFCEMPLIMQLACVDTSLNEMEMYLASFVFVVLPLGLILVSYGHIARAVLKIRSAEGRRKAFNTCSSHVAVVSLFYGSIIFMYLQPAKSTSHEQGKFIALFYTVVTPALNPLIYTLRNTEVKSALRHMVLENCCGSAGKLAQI
# [4] = target: OR2D2 (Homo sapiens) (UniProt Q9H210)
# In short: as §1
# [5] = tested on: OR2D2 S148P I163T M202T
# In short: as §1
# [6] = target: OR2D3 (Homo sapiens) (UniProt Q8NGH3)
# In short: as §1
# [7] = tested on: OR2D3 R155W
# In short: as §1
# [8] = target: OR2F1 (Homo sapiens) (UniProt Q13607)
# In short: as §1
# [9] = target: OR2F2 (Homo sapiens) (UniProt O95006)
# In short: as §1
# [10] = target: T1, OR2G2 (Homo sapiens) (UniProt Q8NGZ5)
# T1 sequence (whole entry): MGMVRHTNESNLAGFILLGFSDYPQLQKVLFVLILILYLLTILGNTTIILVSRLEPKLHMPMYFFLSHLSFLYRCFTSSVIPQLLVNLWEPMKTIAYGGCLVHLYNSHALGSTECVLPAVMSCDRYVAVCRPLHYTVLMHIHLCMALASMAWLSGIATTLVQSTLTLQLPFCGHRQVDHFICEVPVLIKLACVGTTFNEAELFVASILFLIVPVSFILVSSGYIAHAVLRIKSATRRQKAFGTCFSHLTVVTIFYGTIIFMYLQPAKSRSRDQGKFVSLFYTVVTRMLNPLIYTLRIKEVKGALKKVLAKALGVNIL
# In short: as §1
# [11] = tested on: OR2G2 L167P R236G
# In short: as §1
# [12] = target: OR2G3 (Homo sapiens) (UniProt Q8NGZ4)
# In short: as §1
# [13] = tested on: OR2G3 I289V
# In short: as §1
# [14] = target: OR2G6 (Homo sapiens) (UniProt Q5TZ20)
# In short: as §1
# [15] = target: OR2C3 (Homo sapiens) (UniProt Q8N628)
# In short: as §1
# [16] = tested on: OR2C1; remark: listed apart in the source
# In short: as §1
# Target sequence in this assay (as listed by the source): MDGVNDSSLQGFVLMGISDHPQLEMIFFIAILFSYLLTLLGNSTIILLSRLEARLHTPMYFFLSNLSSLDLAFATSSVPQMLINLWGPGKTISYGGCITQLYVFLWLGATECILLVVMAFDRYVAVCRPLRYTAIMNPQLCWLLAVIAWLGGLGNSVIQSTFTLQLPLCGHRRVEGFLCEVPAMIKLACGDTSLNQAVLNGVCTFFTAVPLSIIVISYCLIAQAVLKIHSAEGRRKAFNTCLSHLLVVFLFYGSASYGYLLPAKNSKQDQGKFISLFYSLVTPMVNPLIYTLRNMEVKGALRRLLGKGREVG
# [17] = tested on: OR2C1; remark: listed apart in the source
# In short: as §1
# [18] = tested on: OR2C1; remark: listed apart in the source
# In short: as §1
# Target sequence in this assay (as listed by the source): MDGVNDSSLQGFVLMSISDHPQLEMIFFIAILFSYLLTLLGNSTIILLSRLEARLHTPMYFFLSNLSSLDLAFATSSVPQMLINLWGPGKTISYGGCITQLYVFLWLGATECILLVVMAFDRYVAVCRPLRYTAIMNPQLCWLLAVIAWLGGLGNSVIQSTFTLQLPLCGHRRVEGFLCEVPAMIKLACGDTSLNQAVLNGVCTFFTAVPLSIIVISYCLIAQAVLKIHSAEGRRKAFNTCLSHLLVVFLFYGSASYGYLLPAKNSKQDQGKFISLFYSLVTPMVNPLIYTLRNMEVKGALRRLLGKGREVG
# [19] = tested on: OR2C1; remark: listed apart in the source
# In short: as §1
# Target sequence in this assay (as listed by the source): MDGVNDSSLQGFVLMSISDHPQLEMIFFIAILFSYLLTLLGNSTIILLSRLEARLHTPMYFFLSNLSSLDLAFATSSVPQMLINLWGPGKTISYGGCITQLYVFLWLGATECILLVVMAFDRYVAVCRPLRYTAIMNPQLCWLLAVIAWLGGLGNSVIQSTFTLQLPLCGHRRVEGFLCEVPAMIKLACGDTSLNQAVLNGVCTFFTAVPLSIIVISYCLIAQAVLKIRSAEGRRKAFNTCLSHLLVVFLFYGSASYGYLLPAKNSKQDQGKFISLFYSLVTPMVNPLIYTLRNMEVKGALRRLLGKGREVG
# [20] = tested on: OR2C1; remark: listed apart in the source
# In short: as §1
# Target sequence in this assay (as listed by the source): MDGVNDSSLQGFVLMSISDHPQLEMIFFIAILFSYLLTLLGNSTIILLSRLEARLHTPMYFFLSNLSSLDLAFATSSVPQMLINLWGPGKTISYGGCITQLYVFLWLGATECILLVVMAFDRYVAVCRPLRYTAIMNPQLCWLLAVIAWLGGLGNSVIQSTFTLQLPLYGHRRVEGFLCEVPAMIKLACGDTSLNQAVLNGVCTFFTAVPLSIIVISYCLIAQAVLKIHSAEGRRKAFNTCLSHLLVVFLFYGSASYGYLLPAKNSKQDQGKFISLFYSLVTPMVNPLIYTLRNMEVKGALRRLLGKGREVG
# 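Note: active if original authors judged signal statistically different from baseline.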
# Sequence of OR2D2 (Homo sapiens) (Q9H210 whole entry): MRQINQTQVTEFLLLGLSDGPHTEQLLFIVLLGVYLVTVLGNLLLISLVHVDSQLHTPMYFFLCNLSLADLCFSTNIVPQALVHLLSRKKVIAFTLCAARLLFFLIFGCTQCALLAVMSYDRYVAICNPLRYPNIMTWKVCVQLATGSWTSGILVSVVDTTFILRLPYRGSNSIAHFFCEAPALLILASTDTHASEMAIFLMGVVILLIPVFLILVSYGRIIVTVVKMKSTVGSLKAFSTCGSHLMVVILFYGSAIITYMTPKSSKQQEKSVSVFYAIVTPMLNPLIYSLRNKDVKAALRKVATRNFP
# Sequence of OR2D3 (Homo sapiens) (Q8NGH3 whole entry): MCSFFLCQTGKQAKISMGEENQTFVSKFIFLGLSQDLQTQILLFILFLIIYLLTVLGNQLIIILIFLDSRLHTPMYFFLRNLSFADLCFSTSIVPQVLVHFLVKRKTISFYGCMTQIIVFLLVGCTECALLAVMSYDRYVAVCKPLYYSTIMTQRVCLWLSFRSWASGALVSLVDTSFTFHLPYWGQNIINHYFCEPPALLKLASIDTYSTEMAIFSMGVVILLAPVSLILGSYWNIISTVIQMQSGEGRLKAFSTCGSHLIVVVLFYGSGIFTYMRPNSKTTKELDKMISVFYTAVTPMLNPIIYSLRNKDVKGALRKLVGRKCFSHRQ
# Sequence of OR2F2 (Homo sapiens) (O95006 whole entry): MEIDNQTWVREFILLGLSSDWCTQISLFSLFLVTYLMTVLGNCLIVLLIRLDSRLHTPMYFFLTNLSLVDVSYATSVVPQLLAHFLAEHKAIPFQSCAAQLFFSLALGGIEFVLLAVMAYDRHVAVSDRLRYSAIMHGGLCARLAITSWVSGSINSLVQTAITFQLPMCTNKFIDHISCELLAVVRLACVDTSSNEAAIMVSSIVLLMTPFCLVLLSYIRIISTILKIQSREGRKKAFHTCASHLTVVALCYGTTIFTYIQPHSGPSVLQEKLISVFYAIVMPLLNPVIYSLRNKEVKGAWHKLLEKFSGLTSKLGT
# Sequence of OR2F1 (Homo sapiens) (Q13607 whole entry): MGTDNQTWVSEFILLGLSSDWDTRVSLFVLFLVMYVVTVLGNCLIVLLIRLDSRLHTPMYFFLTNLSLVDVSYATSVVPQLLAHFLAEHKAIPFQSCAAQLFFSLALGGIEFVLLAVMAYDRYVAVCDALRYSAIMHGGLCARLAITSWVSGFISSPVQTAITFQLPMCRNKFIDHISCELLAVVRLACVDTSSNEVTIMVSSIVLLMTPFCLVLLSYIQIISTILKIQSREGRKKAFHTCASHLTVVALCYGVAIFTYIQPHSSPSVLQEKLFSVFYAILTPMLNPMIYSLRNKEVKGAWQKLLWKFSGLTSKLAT
# Sequence of OR2G6 (Homo sapiens) (Q5TZ20 whole entry): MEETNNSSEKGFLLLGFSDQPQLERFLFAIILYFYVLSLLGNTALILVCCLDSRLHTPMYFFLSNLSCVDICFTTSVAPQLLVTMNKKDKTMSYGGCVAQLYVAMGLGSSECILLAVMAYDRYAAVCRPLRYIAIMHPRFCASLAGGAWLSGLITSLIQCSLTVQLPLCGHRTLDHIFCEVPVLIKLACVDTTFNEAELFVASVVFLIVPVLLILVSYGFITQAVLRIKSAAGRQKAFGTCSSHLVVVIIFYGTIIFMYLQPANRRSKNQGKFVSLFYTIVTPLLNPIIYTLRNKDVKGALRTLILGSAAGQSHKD
# Sequence of OR2G3 (Homo sapiens) (Q8NGZ4 whole entry): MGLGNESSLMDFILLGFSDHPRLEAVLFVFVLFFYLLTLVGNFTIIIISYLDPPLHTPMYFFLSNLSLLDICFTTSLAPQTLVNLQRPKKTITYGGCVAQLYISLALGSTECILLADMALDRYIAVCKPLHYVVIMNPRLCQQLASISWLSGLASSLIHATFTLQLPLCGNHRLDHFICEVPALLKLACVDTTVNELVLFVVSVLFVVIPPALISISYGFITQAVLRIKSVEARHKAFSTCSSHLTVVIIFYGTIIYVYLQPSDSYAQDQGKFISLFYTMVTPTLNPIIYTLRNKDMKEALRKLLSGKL
# Sequence of OR2G3 I289V (as listed by the source, stated change not applied): as the sequence (Q8NGZ4 whole entry) above, with I289V counted along it
# Sequence of OR2D3 R155W (as listed by the source, stated change not applied): as the sequence (Q8NGH3 whole entry) above, with R155W counted along it
structure (smiles),measurement,setting,value
C=CCOC(=O)Cc1ccccc1,odorant receptor agonist call,[1],inactive
same,odorant receptor agonist call,[2],inactive
same,odorant receptor agonist call,[3],inactive
same,odorant receptor agonist call,[4],inactive
same,odorant receptor agonist call,[5],inactive
same,odorant receptor agonist call,[6],inactive
same,odorant receptor agonist call,[7],inactive
same,odorant receptor agonist call,[8],inactive
same,odorant receptor agonist call,[9],inactive
same,odorant receptor agonist call,[10],inactive
same,odorant receptor agonist call,[11],inactive
same,odorant receptor agonist call,[12],inactive
same,odorant receptor agonist call,[13],inactive
same,odorant receptor agonist call,[14],inactive
Cc1c([N+](=O)[O-])c(C)c([N+](=O)[O-])c(C(C)(C)C)c1[N+](=O)[O-],odorant receptor agonist call,[15],inactive
same,odorant receptor agonist call,[4],inactive
same,odorant receptor agonist call,[6],inactive
same,odorant receptor agonist call,[8],inactive
same,odorant receptor agonist call,[9],inactive
same,odorant receptor agonist call,[10],inactive
same,odorant receptor agonist call,[12],inactive
same,odorant receptor agonist call,[14],inactive
C=CCc1ccc(OC)cc1,odorant receptor agonist call,[10],inactive
O=Cc1ccccc1,odorant receptor agonist call,[10],inactive
O=CC=Cc1ccccc1,odorant receptor agonist call,[16],inactive
same,odorant receptor agonist call,[1],inactive
same,odorant receptor agonist call,[17],inactive
same,odorant receptor agonist call,[18],inactive
same,odorant receptor agonist call,[19],active
same,odorant receptor agonist call,[20],active

# Source: the M2OR odorant receptor database
